We go through 27 compounds from ChEMBL document CHEMBL4118069, “Structure-activity relationship study and optimisation of 2-aminopyrrole-1-benzyl-4,5-diphenyl-1H-pyrrole-3-carbonitrile as a broad spectrum metallo-β-lactamase inhibitor” (Eur J Med Chem, 2017).

SMILES strings stand for the structures.

For data set [1], the system named is Bacteria. The experiment in a line: Inhibition of bacterial IMP1 at 10 uM using CENTA as substrate by UV/Vis multi-plate spectrophotometric method relative to control.
The target in data set [2] is T1, Metallo-beta-lactamase AIM-1 (Pseudomonas aeruginosa) (UniProt B5DCA0).
T1 sequence (whole entry): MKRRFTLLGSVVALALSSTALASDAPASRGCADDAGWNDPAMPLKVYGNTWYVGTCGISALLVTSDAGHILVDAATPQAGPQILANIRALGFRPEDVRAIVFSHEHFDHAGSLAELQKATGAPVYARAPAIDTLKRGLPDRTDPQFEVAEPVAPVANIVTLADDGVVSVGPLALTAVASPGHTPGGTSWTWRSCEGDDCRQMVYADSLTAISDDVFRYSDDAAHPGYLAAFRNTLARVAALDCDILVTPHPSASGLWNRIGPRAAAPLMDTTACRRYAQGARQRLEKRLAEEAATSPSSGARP
The data set can be described thus: Inhibition of Pseudomonas aeruginosa recombinant AIM1 expressed in Escherichia coli BL21(DE3) assessed as potentiation of meropenem-mediated antibacterial activity by measuring meropenem MIC at 30 uM after overnight incubation (reference value: 2 ug/ml). The method in brief: (§1)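 Meropenem MICs (µg/mL) measured for E. coli BL21 cultures expressing IMP-1, CphA or AIM-1. Each strain was tested with no inhibitor (blank) and with the test compound at 30 µM. Change in sensitivity is expressed as the reduction of the meropenem MIC relative to the blank.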

Data set [3] has as its system Bacteria. The data set can be described thus: Inhibition of bacterial IMP1 expressed in Escherichia coli BL21(DE3) assessed as potentiation of meropenem-mediated antibacterial activity by measuring meropenem MIC at 30 uM after overnight incubation (reference value: 1 ug/ml). The method in brief: as §1
For data set [4], the system named is Bacteria. The data set can be described thus: Competitive inhibition of bacterial IMP1 using CENTA as substrate by UV/Vis multi-plate spectrophotometric method.
For data set [5], the system named is Escherichia coli. The data set can be described thus: Growth inhibition of Escherichia coli BL21(DE3) expressing bacterial IMP1. It counts as organism-based. The settings on record: in vivo.
Data set [6] has as its target T1, Metallo-beta-lactamase AIM-1 (Pseudomonas aeruginosa). The experiment in a line: Uncompetitive inhibition of Pseudomonas aeruginosa recombinant AIM1 expressed in Escherichia coli BL21(DE3) using cefuroxime as substrate by UV/Vis multi-plate spectrophotometric method.
Data set [7] shares this target. The experiment in a line: Competitive inhibition of Pseudomonas aeruginosa recombinant AIM1 expressed in Escherichia coli BL21(DE3) using cefuroxime as substrate by UV/Vis multi-plate spectrophotometric method.
The test system of data set [8] is Escherichia coli. The experiment in a line: Growth inhibition of Escherichia coli BL21(DE3) expressing Aeromonas hydrophila CphA. The data set is classed as organism-based. The settings on record: in vivo.
Data set [9] concerns Escherichia coli. The data set can be described thus: Growth inhibition of Escherichia coli BL21(DE3) expressing Pseudomonas aeruginosa AIM1. It counts as organism-based. As to conditions: in vivo.
Data set [10] has as its target Metallo-beta-lactamase type 2 (Aeromonas hydrophila) (UniProt P26918). The experiment in a line: Inhibition of Aeromonas hydrophila CphA expressed in Escherichia coli BL21(DE3) assessed as potentiation of meropenem-mediated antibacterial activity by measuring meropenem MIC at 30 uM after overnight incubation (reference value: 1 ug/ml). The method, boiled down:
as §1

Data set [11] has as its system Bacteria. The experiment in a line: Uncompetitive inhibition of bacterial IMP1 using CENTA as substrate by UV/Vis multi-plate spectrophotometric method.
Data set [12] is described as follows: Drug metabolism assessed as bacterial IMP1-mediated N-(1-Benzyl-3-cyano-4,5-diphenyl-1H-pyrrol-2-yl)benzamide formation by ESI-MS method. As to conditions: bacteria. It counts as ADME.
The target in data set [13] is Metallo-beta-lactamase type 2 (Aeromonas hydrophila) (UniProt P26918). The data set can be described thus: Competitive inhibition of Aeromonas hydrophila recombinant CphA expressed in Escherichia coli BL21(DE3) using meropenem as substrate by UV/Vis multi-plate spectrophotometric method.
Data set [14] has the same target. The experiment in a line: Uncompetitive inhibition of Aeromonas hydrophila recombinant CphA expressed in Escherichia coli BL21(DE3) using meropenem as substrate by UV/Vis multi-plate spectrophotometric method.
The target in data set [15] is T1, Metallo-beta-lactamase AIM-1 (Pseudomonas aeruginosa). The data set can be described thus: Inhibition of Pseudomonas aeruginosa AIM1 expressed in Escherichia coli BL21(DE3) assessed as decrease in meropenem MIC at 30 uM after overnight incubation relative to control. The method, boiled down: as §1
The target of data set [16] is Metallo-beta-lactamase type 2 (Aeromonas hydrophila) (UniProt P26918). The data set can be described thus: Inhibition of Aeromonas hydrophila CphA expressed in Escherichia coli BL21(DE3) assessed as decrease in meropenem MIC at 30 uM after overnight incubation relative to control. The method, boiled down: as §1
The test system of data set [17] is Bacteria. The experiment in a line: Inhibition of bacterial IMP1 expressed in Escherichia coli BL21(DE3) assessed as decrease in meropenem MIC at 30 uM after overnight incubation relative to control. The method, boiled down: as §1

Chain of Metallo-beta-lactamase type 2 (Aeromonas hydrophila) (P26918 whole entry): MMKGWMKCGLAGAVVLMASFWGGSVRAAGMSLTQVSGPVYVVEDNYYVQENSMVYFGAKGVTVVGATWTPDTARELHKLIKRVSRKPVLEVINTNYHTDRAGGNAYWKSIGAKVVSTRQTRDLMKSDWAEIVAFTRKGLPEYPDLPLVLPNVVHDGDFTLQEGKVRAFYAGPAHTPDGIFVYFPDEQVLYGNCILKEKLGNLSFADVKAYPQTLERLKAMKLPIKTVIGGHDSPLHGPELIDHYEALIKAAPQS

In data set [1], `COc1ccc(Cn2c(N)c(C#N)c(-c3ccccc3)c2-c2ccccc2)cc1` displayed an inhibition of 20.1%.

Consider `N#Cc1c(-c2ccccc2)c(-c2ccccc2)n(Cc2ccccc2)c1NC(=O)c1ccc([N+](=O)[O-])cc1`, for which the MIC in data set [2] was 0.5 µg/mL; in data set [3], 0.25 µg/mL; in data set [10], 0.75 µg/mL. Moreover, the Kic in data set [4] turned out to be 1.24 µM; in data set [7], 10.9 µM. Besides, the “growth inhibition (GI)” value in data set [5], in data set [8] and in [9] was “Non-Toxic” throughout. Besides, the Kiuc in [6] amounted to 47 µM. Also, in data set [1], the inhibition was found to be 36.9%.

Consider `NC(=O)c1c(-c2ccccc2)c(-c2ccccc2)n(Cc2ccccc2)c1N`, for which the inhibition in data set [1] amounted to 0%.

`N#Cc1c(-c2ccccc2)c(-c2ccccc2)n(Cc2ccccc2)c1N(C(=O)c1ccc([N+](=O)[O-])cc1)C(=O)c1ccc([N+](=O)[O-])cc1`: the inhibition in [1] was 20.2%.

In data set [1], `CCCC(=O)Nc1c(C#N)c(-c2ccccc2)c(-c2ccccc2)n1Cc1ccccc1` registered an inhibition of 21%.

Take `N#Cc1c(-c2ccccc2)c(-c2ccccc2)n(Cc2ccccc2)c1NC(=O)c1cccc([N+](=O)[O-])c1`: the Kic in [4] was 23.7 µM. In addition, the Kiuc in [11] was 3.3 µM. The compound further came in with an inhibition in data set [1] of 48.7%.

Compound `CC(=O)Nc1c(C#N)c(-c2ccccc2)c(-c2ccccc2)n1Cc1ccccc1` showed an inhibition in data set [1] of 16.1%.

`N#Cc1c(-c2ccccc2)c(-c2ccccc2)n(Cc2ccccc2)c1N1C(=O)c2ccccc2C1=O` registered an inhibition in data set [1] of 20.3%.

As to `N#Cc1c(-c2ccco2)c(-c2ccco2)n(Cc2ccccc2)c1N`, in data set [1], the inhibition is 23.2%.

For `CC(=O)N(C(C)=O)c1c(C#N)c(-c2ccccc2)c(-c2ccccc2)n1Cc1ccccc1`, the inhibition in data set [1] amounted to 18.6%.

The compound `N#Cc1c(-c2ccccc2)c(-c2ccccc2)n(CCc2ccccc2)c1N` displayed an inhibition in [1] of 4.8%.

In turn, `N#Cc1c(-c2ccccc2)c(-c2ccccc2)n(Cc2ccccc2)c1N(C(=O)c1ccccc1)C(=O)c1ccccc1` displayed a Kic in data set [4] of 468 µM. In addition, in data set [11], the Kiuc was 55 µM. The same compound showed an inhibition in data set [1] of 48%. In addition, in data set [12], the Drug metabolism entry was “Metabolite_Notdetected”.

As for `N#Cc1c(-c2ccccc2)c(-c2ccccc2)n(Cc2ccccc2)c1N`, the MIC in data set [2] came to 0.25 µg/mL; in data set [3], 0.5 µg/mL; in [10], 0.047 µg/mL. In addition, the Kic in data set [4] is 21 µM; in data set [13], 52 µM; in data set [7] it was 2.2 µM. In addition, the “growth inhibition (GI)” value in data set [5], in data set [8] and in [9] was “Non-Toxic” each time. The Kiuc stood at 5.5 µM in [14] and 12.5 µM in data set [6]. In data set [1], the inhibition was 26%.

For `N#Cc1c(-c2ccccc2)c(-c2ccccc2)n(Cc2ccccc2)c1NC(=O)c1ccccc1`, the Kic in [4] turned out to be 10.7 µM; in [13] it was 11 µM; in data set [7], 1.6 µM. The Kiuc in [11] was determined as 4.3 µM; in [14], 9 µM; in data set [6], 13 µM. In addition, the fold change (FC) was found to be 20 in data set [15], 40 in data set [16] and 20 in [17]. For the same compound, the “growth inhibition (GI)” value in data set [5], in [8] and in [9] was “Non-Toxic” throughout. In addition, the inhibition in data set [1] stood at 50.9%.

`Nc1c(-c2nnn[nH]2)c(-c2ccccc2)c(-c2ccccc2)n1Cc1ccccc1` returned an inhibition in data set [1] of 8.7%.

In turn, `N#Cc1c(-c2ccccc2)c(-c2ccccc2)n(CCCCc2ccccc2)c1N` came in with an inhibition in data set [1] of 8.7%.

Take `Cc1c(C#N)c(N)n(Cc2ccccc2)c1C`: the inhibition in data set [1] was 2.3%.

For `N#Cc1c(-c2ccccc2)c(-c2ccccc2)n(-c2ccccc2)c1N`, the inhibition in data set [1] was 0%.

As to `Cc1cc(C)cc(C(=O)Nc2c(C#N)c(-c3ccccc3)c(-c3ccccc3)n2Cc2ccccc2)c1`, the Kic in [4] was 20.2 µM. This compound returned a Kiuc in data set [11] of 7.8 µM. The inhibition in data set [1] was determined as 32.3%.

For `N#Cc1c(-c2ccccc2)c(-c2ccccc2)n(Cc2ccccc2)c1NC(=O)c1ccc(C(=O)c2ccccc2)cc1`, the figures for the MIC in data set [2], in data set [3] and in [10] were 0.75 µg/mL, 0.5 µg/mL and 0.75 µg/mL, respectively. Moreover, the Kiuc in data set [11] came to 1.52 µM; in data set [14], 161 µM. Further, the Kic in data set [13] was 872 µM. For the same compound, the “growth inhibition (GI)” value in data set [5], in data set [8] and in data set [9] was “Non-Toxic” each time. This compound also registered an inhibition in data set [1] of 44.3%.

As to `CCCCCCCCCCCCCC(=O)N(C(=O)CCCCCCCCCCCCC)c1c(C#N)c(-c2ccccc2)c(-c2ccccc2)n1Cc1ccccc1`, the inhibition in data set [1] was found to be 14.3%.

Regarding `N#Cc1c(N)[nH]c(-c2ccccc2)c1-c1ccccc1`, the inhibition in [1] is 12%.

Turning to `N#Cc1c(-c2ccccc2)c(-c2ccccc2)n(CCCc2ccccc2)c1N`, in data set [1], the inhibition was 4.1%.

Regarding `N#Cc1c(-c2ccccc2)c(-c2ccccc2)n(Cc2ccccc2)c1NC(=O)C1CCCCC1`, in data set [1], the inhibition came to 23.3%.

Turning to `CCCCCCCCCCCCCC(=O)Nc1c(C#N)c(-c2ccccc2)c(-c2ccccc2)n1Cc1ccccc1`, the inhibition in data set [1] stood at 8.2%.

As to `Cc1cc(C)cc(C(=O)N(C(=O)c2cc(C)cc(C)c2)c2c(C#N)c(-c3ccccc3)c(-c3ccccc3)n2Cc2ccccc2)c1`, the inhibition in [1] is 13.3%.

In data set [1], `CCCC(=O)N(C(=O)CCC)c1c(C#N)c(-c2ccccc2)c(-c2ccccc2)n1Cc1ccccc1` displayed an inhibition of 17.1%.
